High-throughput results: PubChem BioAssay, The Scripps Research Institute Molecular Screening Center
Most compounds without a hit are left out; they make up all but 1.9% or so of the library.
ARFGAP1 inh = inhibitors of rat ARFGAP1; Q62848; Arfgap1-stimulated ARF1 GTP hydrolysis, GDP FP detection; inhibition, % at 16.5 µM; 360,000 tested, 0.26% active;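 active = inhibition above a per-plate limit, mean inhibition of low control wells plus 3 SD, cut at about 25% in these data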
Target sequence (Q62848 1-136 limits assumed): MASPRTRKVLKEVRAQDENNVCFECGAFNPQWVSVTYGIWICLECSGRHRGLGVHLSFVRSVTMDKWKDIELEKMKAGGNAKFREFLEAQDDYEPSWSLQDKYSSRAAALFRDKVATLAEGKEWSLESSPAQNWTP
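Material: rat Arfgap1 GAP domain (His6, aa 1-136), purified enzyme. Also added: human ARF1(Δ1-17)-GTP substrate. Compound dosing: 16.5 µM single point, 1.26% DMSO. Timing: enzyme reaction 120 min at 25 °C after 20 min preincubation. Signal: GDP detection by fluorescence polarization. Read-out basis: percent inhibition of GAP-stimulated GDP formation, scaled between DMSO and no-Arfgap1 medians.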
PLC-gamma1 inh = inhibitors of human phospholipase C gamma1 | P19174 | purified PLC-gamma1, fluorogenic substrate, fluorescence | inhibition, % at 12.2 µM | 370,000 tested, 0.84% active; in the data active = inhibition above about 9.5%
ASAP1 GAP inh = ASAP1 ArfGAP inhibition; Q9ULH1; ASAP1-stimulated ARF1 GTP hydrolysis, GDP FP detection; inhibition, % at 16.5 µM; 360,000 tested, 0.19% active; in the data active = inhibition above about 25%
Target sequence (Q9ULH1 325-724 limits assumed): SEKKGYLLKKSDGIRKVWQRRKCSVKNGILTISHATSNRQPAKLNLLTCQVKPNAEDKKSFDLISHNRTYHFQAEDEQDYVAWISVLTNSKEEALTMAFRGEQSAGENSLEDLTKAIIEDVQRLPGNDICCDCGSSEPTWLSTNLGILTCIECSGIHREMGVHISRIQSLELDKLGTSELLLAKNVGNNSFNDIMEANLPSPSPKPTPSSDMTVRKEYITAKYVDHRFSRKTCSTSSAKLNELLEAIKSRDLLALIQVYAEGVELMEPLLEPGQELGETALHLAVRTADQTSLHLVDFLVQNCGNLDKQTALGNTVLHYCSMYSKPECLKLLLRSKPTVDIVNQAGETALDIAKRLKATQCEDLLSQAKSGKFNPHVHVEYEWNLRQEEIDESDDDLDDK
PLCb3 inh = PLC-beta3 (human) inhibition, primary screen; 370,000 tested, 0.18% active; Purified PLC-beta3, fluorogenic substrate, fluorescence; inhibition, % at 12.2 µM; Q01970; in the data active = inhibition above about 11%
HGIII-sPLA2 inh = Blocks human group III sPLA2 activity. Q9NZ20. QFRET BODIPY PC-A2 liposome hydrolysis, fluorescence. inhibition, % at 12.2 µM. 370,000 tested, 0.56% active. AID 743126;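 active = inhibition above mean plus 3 SD of compounds lying within the high and low control bounds, cut at about 19% in these data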
sPLA2 confirm = human GIII-sPLA2 inhibition, confirmation | recombinant hGIII-sPLA2, BODIPY PC-A2 QFRET fluorescence | inhibition, % at 12.2 µM | AID 743280 | shares compounds with HGIII-sPLA2 inh | 2,000 tested, 34% active;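 active = mean inhibition across triplicates above the hit cutoff set in the earlier primary screen, cut at about 19% in these data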
535nm interf = 535nm fluorescence interference, HGIII-sPLA2 counter-screen | shares compounds with HGIII-sPLA2 inh | inhibition, % at 12.2 µM | 2,000 tested, 8.5% active | BODIPY FL product fluorescence interference, QFRET;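 active = average inhibition above the solvent-only control mean plus 3 SD, cut at about 6% in these data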
A number is an active result.

`CCOC(=O)C1(C)CCN1C(=O)Cc1ccc(OC)cc1` (stereo not given) gave ARFGAP1 inh inactive, PLC-gamma1 inh inactive, ASAP1 GAP inh inactive, PLCb3 inh inactive, HGIII-sPLA2 inh 24.8, sPLA2 confirm inactive and 535nm interf inactive.
Screening CCS(=O)(=O)N1CCC(C(=O)NCc2cccnc2)CC1 returned ARFGAP1 inh inactive, PLC-gamma1 inh inactive, ASAP1 GAP inh inactive, PLCb3 inh inactive, HGIII-sPLA2 inh 20, sPLA2 confirm inactive and 535nm interf inactive.
Screening COC(=O)[C@]12C[C@H](CC(=O)N3CCN(C(=O)C4CC4)CC3)C(=O)N(CCc3ccc(OC)c(OC)c3)C1=C[C@H](C(C)(C)C)O[C@@H]2C returned PLC-gamma1 inh inactive, PLCb3 inh inactive and HGIII-sPLA2 inh inactive.
`Clc1ccc2c(c1)Nc1ccccc1CC2` gave ARFGAP1 inh inactive, PLC-gamma1 inh inactive, ASAP1 GAP inh inactive, PLCb3 inh inactive, HGIII-sPLA2 inh 21.5, sPLA2 confirm inactive and 535nm interf 8.2.
For CCN(C(=O)CSc1nnc(-c2cccnc2)n1Cc1ccco1)c1ccccc1C the results were PLC-gamma1 inh inactive, PLCb3 inh inactive and HGIII-sPLA2 inh inactive.
Screening CCOC(=O)c1[nH]c(=S)n(-c2ccccc2)c1C(=O)OCC returned ARFGAP1 inh inactive, PLC-gamma1 inh inactive, ASAP1 GAP inh inactive, PLCb3 inh inactive, HGIII-sPLA2 inh 25, sPLA2 confirm inactive and 535nm interf inactive.
Screening C[C@H]1COc2cc(Br)ccc2S(=O)(=O)N1Cc1cn(Cc2ccccc2)nn1 returned PLC-gamma1 inh inactive, PLCb3 inh inactive and HGIII-sPLA2 inh inactive.
For CCOc1ccc(C(Nc2cccnc2)c2cc(Cl)c3cccnc3c2O)cc1 (stereo not given) the results were ARFGAP1 inh inactive, PLC-gamma1 inh inactive, ASAP1 GAP inh inactive, PLCb3 inh inactive, HGIII-sPLA2 inh 24, sPLA2 confirm inactive and 535nm interf inactive.
`COc1ccc(N)c2c1C(=O)c1ccccc1C2=O` gave ARFGAP1 inh inactive, PLC-gamma1 inh inactive, ASAP1 GAP inh inactive, PLCb3 inh inactive, HGIII-sPLA2 inh 33, sPLA2 confirm 37 and 535nm interf 14.
For COC(=O)[C@]12C[C@H](CC(=O)NCc3ccc(OC)c(OC)c3)C(=O)N(Cc3ccc(Cl)cc3Cl)C1=C[C@H](COCc1ccccc1)O[C@@H]2C the results were PLC-gamma1 inh inactive, PLCb3 inh inactive and HGIII-sPLA2 inh inactive.
CCCCCOc1ccc(/C=N/NC(=O)CSc2nnc(-c3ccc(OC)cc3)n2-c2ccc(C)cc2)cc1 was read as PLC-gamma1 inh inactive, PLCb3 inh inactive and HGIII-sPLA2 inh inactive.
`CCOC(=O)c1c(C)[nH]c(C(=O)COC(=O)c2oc3ccc(OC)cc3c2C)c1C` gave ARFGAP1 inh inactive, PLC-gamma1 inh inactive, ASAP1 GAP inh inactive, PLCb3 inh inactive and HGIII-sPLA2 inh inactive.
Screening CC(=O)Nc1ccc(C(/C=C/c2ccccc2)Cc2ccccc2)cc1 (stereo not given) returned PLC-gamma1 inh inactive, PLCb3 inh inactive and HGIII-sPLA2 inh inactive.
For CCc1cc2c(nc1CC)CCCN2Cc1ccccc1C(F)(F)F the results were ARFGAP1 inh inactive, PLC-gamma1 inh inactive, ASAP1 GAP inh inactive, PLCb3 inh inactive and HGIII-sPLA2 inh inactive.
CC(NCc1ccco1)C(=O)N1CCOCC1 (stereo not given) was read as PLC-gamma1 inh inactive, PLCb3 inh inactive and HGIII-sPLA2 inh inactive.
O=[N+]([O-])c1ccccc1C(=Nc1ccccc1)c1c(O)cc(O)cc1O was read as ARFGAP1 inh inactive, PLC-gamma1 inh inactive, ASAP1 GAP inh inactive, PLCb3 inh inactive, HGIII-sPLA2 inh 26.1, sPLA2 confirm inactive and 535nm interf inactive.
Screening COC(=O)[C@]12C[C@H](CC(=O)NCc3ccc(C)o3)C(=O)N(CCC3=CCCCC3)C1=C[C@H](C(C)C)O[C@@H]2C1CC1 returned PLC-gamma1 inh inactive, PLCb3 inh inactive and HGIII-sPLA2 inh inactive.
For CN(C)CCNC(=O)c1cccc(-c2cnc3c(NC=O)cc(-c4ccc(F)cc4)cn23)c1 the results were ARFGAP1 inh inactive, PLC-gamma1 inh inactive, ASAP1 GAP inh inactive, PLCb3 inh inactive and HGIII-sPLA2 inh inactive.
For Cc1cc(NS(=O)(=O)c2ccc(N3C(=O)C4C5C=CC(C5)C4C3=O)cc2)nc(C)n1 (stereo not given) the results were ARFGAP1 inh inactive, PLC-gamma1 inh inactive, ASAP1 GAP inh inactive, PLCb3 inh inactive, HGIII-sPLA2 inh 21, sPLA2 confirm inactive and 535nm interf inactive.
Cc1cc(C)cc(N(CC(=O)NC2CCC(C)CC2)S(=O)(=O)c2cccs2)c1 (stereo not given) was read as PLC-gamma1 inh inactive, PLCb3 inh inactive and HGIII-sPLA2 inh inactive.
Screening CCOC(=O)c1c(CSC(=N)N)n(-c2ccc(C)cc2)c2cc(Br)c(OC(C)=O)cc12 returned ARFGAP1 inh inactive, PLC-gamma1 inh inactive, ASAP1 GAP inh inactive, PLCb3 inh inactive, HGIII-sPLA2 inh 25.5, sPLA2 confirm inactive and 535nm interf inactive.
CC(=O)Nc1c(C)ccc(CNC(=O)COc2cc(C)ccc2C)c1C was read as ARFGAP1 inh inactive, PLC-gamma1 inh inactive, ASAP1 GAP inh inactive, PLCb3 inh inactive, HGIII-sPLA2 inh 21, sPLA2 confirm inactive and 535nm interf inactive.
For CCCOc1ccc(N2CC(C(=O)Nc3ccc(N4CCOCC4)cc3)CC2=O)cc1 (stereo not given) the results were ARFGAP1 inh inactive, PLC-gamma1 inh inactive, ASAP1 GAP inh inactive, PLCb3 inh inactive and HGIII-sPLA2 inh inactive.
CCOc1ccccc1Oc1nc(-c2ccccc2O)nc2ccccc12 was read as ARFGAP1 inh inactive, PLC-gamma1 inh inactive, ASAP1 GAP inh inactive, PLCb3 inh inactive, HGIII-sPLA2 inh 20, sPLA2 confirm inactive and 535nm interf inactive.
For COc1ccc(NC(=O)Cn2cnc3ccccc3c2=O)cc1OC the results were ARFGAP1 inh inactive, PLC-gamma1 inh inactive, ASAP1 GAP inh inactive, PLCb3 inh inactive and HGIII-sPLA2 inh inactive.
For COc1ccc(-c2ccc3c(n2)CCCN3Cc2ccccc2C(F)(F)F)cc1 the results were ARFGAP1 inh inactive, PLC-gamma1 inh inactive, ASAP1 GAP inh inactive, PLCb3 inh inactive and HGIII-sPLA2 inh inactive.
For CCOc1ccc(/C=N/NC(=O)C(=O)NCc2ccco2)cc1 the results were ARFGAP1 inh inactive, PLC-gamma1 inh inactive, ASAP1 GAP inh inactive, PLCb3 inh inactive, HGIII-sPLA2 inh 19.8, sPLA2 confirm inactive and 535nm interf inactive.
`O=C(NNC(=S)Nc1ccc(C(=O)O)c(O)c1)c1ccncc1` gave ARFGAP1 inh inactive, PLC-gamma1 inh inactive, ASAP1 GAP inh inactive, PLCb3 inh inactive, HGIII-sPLA2 inh 20, sPLA2 confirm inactive and 535nm interf inactive.
`COC(=O)c1cc2c(c3c4cc(F)ccc4n(S(=O)(=O)c4ccc(C)cc4)c13)C(=O)N(Cc1ccc(N(C)C)cc1)C2` gave ARFGAP1 inh inactive, PLC-gamma1 inh inactive, ASAP1 GAP inh inactive, PLCb3 inh inactive and HGIII-sPLA2 inh inactive.
For CC(=O)N1CCOc2ccc(S(=O)(=O)NCCc3ccc(Cl)cc3)cc21 the results were ARFGAP1 inh inactive, PLC-gamma1 inh inactive, ASAP1 GAP inh inactive, PLCb3 inh inactive and HGIII-sPLA2 inh inactive.
